In ChEMBL document CHEMBL1142960, “Synthesis and structure-activity relationships for 2,4-dinitrobenzamide-5-mustards as prodrugs for the Escherichia coli nfsB nitroreductase in gene therapy” (J Med Chem, 2007):
≈ marks a conversion by molar mass, not a printed value.

Columns and labels:
V79 [1] = assay: Antiproliferative activity against chinese hamster wild-type V79 NTR-ve cells after 18 hrs; assay type: functional, cell-based; settings: Cricetulus griseus, V79, 18 h
V79 [2] = assay: Antiproliferative activity against chinese hamster V79 NTRpuro cells after 18 hrs; assay type: functional, cell-based; settings: Cricetulus griseus, V79, 18 h
V79 [3] = assay: Selectivity ratio of IC50 for V79 NTR-ve cells to IC50 for V79 NTRpuro cells; assay type: functional, Cricetulus griseus
EMT6 [4] = assay: Antiproliferative activity against mouse wild type EMT6 NTR-ve cells after 18 hrs; assay type: functional, cell-based; settings: EMT6, 18 h
EMT6 [5] = assay: Antiproliferative activity against mouse EMT6 NTRpuro cells after 18 hrs; assay type: functional, cell-based; settings: EMT6, 18 h
EMT6 [6] = assay: Selectivity ratio of IC50 for EMT6 NTR-ve cells to IC50 forEMT6 NTRpuro cells; assay type: functional, Mus musculus
WiDr [7] = assay: Antiproliferative activity against human wild type WiDr NTR-ve cells after 18 hrs; assay type: functional, cell-based
WiDr [8] = assay: Antiproliferative activity against human WiDr NTRneo cells after 18 hrs; assay type: functional, cell-based
WiDr [9] = assay: Selectivity ratio of IC50 for WiDr NTR-ve cells to IC50 for WiDr NTRneo cells; assay type: functional, Homo sapiens
[10] = Antiproliferative activity against human wild type Skov3 NTR-ve cells after 18 hrs; assay type: functional, cell-based
[11] = Antiproliferative activity against human Skov3 NTRneo cells after 18 hrs; assay type: functional, cell-based; settings: SK-OV-3, 18 h
[12] = Selectivity ratio of IC50 for Skov3 NTR-ve cells to IC50 for Skov3 NTRneo cells; assay type: functional, Homo sapiens
[13] = Solubility in alpha MEM; assay type: physicochemical
In short: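 Solubility (mM) in α-MEM with 5% fetal calf serum at ambient temperature, measured by HPLC.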

[14] = Stability in alpha MEM at 37 degC after 24 hrs; assay type: physicochemical; settings: read-out: Stability
In short: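 Percent parent compound remaining, by HPLC, after holding in α-MEM with 5% fetal calf serum at 37 °C for 24 h.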

Compound | IC50 (V79 [1]) | IC50 (V79 [2]) | Ratio IC50 (V79 [3]) | IC50 (EMT6 [4]) | IC50 (EMT6 [5]) | Ratio IC50 (EMT6 [6]) | IC50 (WiDr [7]) | IC50 (WiDr [8]) | Ratio IC50 (WiDr [9]) | IC50 [10] | IC50 [11] | Ratio IC50 [12] | solubility [13] | remaining at 24 h [14]
COC(=O)CCNC(=O)c1cc(N(CCBr)CCBr)c([N+](=O)[O-])cc1[N+](=O)[O-] | 52 µM | 1.1 µM | 45 | 76 µM | 0.59 µM | 149 | 80 µM | 2.1 µM | 47 | 110 µM | 2.3 µM | 49 | 280 µM (≈ 147 µg/mL) | 70%
O=C(NCCn1ccnc1)c1cc(N(CCCl)CCCl)c([N+](=O)[O-])cc1[N+](=O)[O-] | 273 µM | 46 µM | 6.6 | 178 µM | 2.6 µM | 52 | 163 µM | 11 µM | 18 | 438 µM | 4.1 µM | 140 | 500 µM (≈ 223 µg/mL) | 94%
O=C(NOCCO)c1cc(N(CCCl)CCCl)c([N+](=O)[O-])cc1[N+](=O)[O-] | 750 µM | 13 µM | 76 | 560 µM | 6.6 µM | 85 | 895 µM | 25 µM | 39 | > 1190 µM | 11 µM | >90 | 2100 µM (≈ 864 µg/mL) | 100%
NCCNC(=O)c1cc(N(CCCl)CCCl)c([N+](=O)[O-])cc1[N+](=O)[O-] | 462 µM | 52 µM | 11 | 124 µM | 0.37 µM | 413 | 180 µM | 5.9 µM | 38 | 417 µM | 6.8 µM | 69 | 9200 µM (≈ 3630 µg/mL) | 99%
CS(=O)(=O)NC(=O)c1cc(N(CCCl)CCCl)c([N+](=O)[O-])cc1[N+](=O)[O-] | 328 µM | 237 µM | 1.5 | 450 µM | 278 µM | 2 | 1310 µM | 223 µM | 5.4 | 1040 µM | 160 µM | 6.7 | 17000 µM (≈ 7300 µg/mL) | 100%
CS(=O)(=O)c1cc([N+](=O)[O-])c(N(CCCl)CCCl)cc1C(N)=O | > 50 µM | > 50 µM | – | > 50 µM | > 50 µM | – | > 50 µM | > 50 µM | – | > 50 µM | > 50 µM | – | 60 µM (≈ 23.1 µg/mL) | 74%
O=C(NCCCCN1CCOCC1)c1cc(N(CCCl)CCCl)c([N+](=O)[O-])cc1[N+](=O)[O-] | 142 µM | 25 µM | 5.9 | 192 µM | 7.4 µM | 28 | 68 µM | 23 µM | 3 | 447 µM | 9.3 µM | 61 | 2000 µM (≈ 985 µg/mL) | 91%
CS(=O)(=O)OCCN(CCOS(C)(=O)=O)c1cc(C(=O)NCC(O)CO)c([N+](=O)[O-])cc1[N+](=O)[O-] (stereo unspecified) | 237 µM | 16 µM | 13 | 251 µM | 8 µM | 31 | 347 µM | 23 µM | 17 | 379 µM | 10 µM | 43 | 9000 µM (≈ 4900 µg/mL) | 54%
CS(=O)(=O)OCCN(CCCl)c1cc(C(=O)NCC(O)CO)c([N+](=O)[O-])cc1[N+](=O)[O-] (stereo unspecified) | – | – | – | 1210 µM | 3.81 µM | 344 | 1230 µM | 6 µM | 328 | 1380 µM | 5 µM | 286 | 2100 µM (≈ 1020 µg/mL) | 74%
O=C(O)CCNC(=O)c1cc(N(CCCl)CCCl)c([N+](=O)[O-])cc1[N+](=O)[O-] | 4890 µM | 470 µM | 9.5 | 4630 µM | 424 µM | 13 | 6390 µM | 1810 µM | 3.5 | 5720 µM | 643 µM | 11 | – | –
